Reference: ChEMBL document CHEMBL3861959, “Synthesis and antiproliferative evaluation of novel 2-(4H-1,2,4-triazole-3-ylthio)acetamide derivatives as inducers of apoptosis in cancer cells” (Eur J Med Chem, 2016)

Legend:
[1] = Cytotoxicity against human SNB75 cells assessed as cell growth at 10^-5 M after 48 hrs by SRB assay relative to control; format: functional; settings: SNB-75, 48 h, read-out: Activity
In short: (§1)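 Single-dose NCI 60-cell-line screen run under the US NCI protocol. Compounds tested at 10 µM. Read-out is growth percent for each cell line.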

[2] = Selectivity index, ratio of CC50 for human MT4 cells to EC50 for HIV2 ROD; format: toxicity, cell-based; settings: read-out: Ratio CC50/EC50
In short: (§2)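 HIV-1 IIIB and HIV-2 ROD tested in MT-4 cells by MTT. Serial fivefold dilutions of compound added to triplicate mock- and virus-infected wells. MT-4 cells at 6 × 10^5 cells/mL. Absorbance read at 540/690 nm; median OD of three wells used. CC50 is the concentration reducing mock-infected OD540 by 50%. […]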

[3] = Cytotoxicity against human HOP62 cells assessed as cell growth at 10^-5 M after 48 hrs by SRB assay relative to control; format: functional; settings: HOP-62, 48 h, read-out: Activity
In short: (§3)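 NCI single-dose primary screen run under the US NCI protocol. Compounds tested at 10 µM across the 60-cell-line panel, with growth percent reported for each line.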

[4] = Cytotoxicity against human MDA-MB-435 cells assessed as cell growth at 10^-5 M after 48 hrs by SRB assay relative to control; format: functional; settings: MDA-MB-435, 48 h, read-out: Activity; in short: as §3
[5] = Cytotoxicity against human OVCAR8 cells assessed as cell growth at 10^-5 M after 48 hrs by SRB assay relative to control; format: functional; settings: OVCAR-8, 48 h, read-out: Activity; in short: as §3
[6] = Cytotoxicity against human PC3 cells assessed as cell growth at 10^-5 M after 48 hrs by SRB assay relative to control; format: functional; settings: PC-3, 48 h, read-out: Activity; in short: as §3
[7] = Cytotoxicity against human SK-MEL-5 cells assessed as cell growth at 10^-5 M after 48 hrs by SRB assay relative to control; format: functional; settings: SK-MEL-5, 48 h, read-out: Activity; in short: as §1
[8] = Cytotoxicity against human NCI-H226 cells assessed as cell growth at 10^-5 M after 48 hrs by SRB assay relative to control; format: functional; settings: NCI-H226, 48 h, read-out: Activity; in short: as §3
[9] = Cytotoxicity against mouse NIH/3T3 cells assessed as decrease in cell survival after 48 hrs by MTT assay; format: toxicity, NIH3T3
[10] = Cytotoxicity against human LOXIMVI cells assessed as cell growth at 10^-5 M after 48 hrs by SRB assay relative to control; format: functional; settings: LOX IMVI, read-out: Activity; in short: as §3
[11] = Cytotoxicity against human UACC257 cells assessed as cell growth at 10^-5 M after 48 hrs by SRB assay relative to control; format: functional; settings: UACC-257, 48 h, read-out: Activity; in short: as §1
[12] = Cytotoxicity against human COLO205 cells assessed as cell growth at 10^-5 M after 48 hrs by SRB assay relative to control; format: functional; settings: COLO 205, 48 h, read-out: Activity; in short: as §3
[13] = Cytotoxicity against human ACHN cells assessed as cell growth at 10^-5 M after 48 hrs by SRB assay relative to control; format: functional; settings: read-out: Activity; in short: as §3
[14] = Cytotoxicity against human SF295 cells assessed as cell growth at 10^-5 M after 48 hrs by SRB assay relative to control; format: functional; settings: SF-295, 48 h, read-out: Activity; in short: as §3
[15] = Cytotoxicity against human SKOV3 cells assessed as cell growth at 10^-5 M after 48 hrs by SRB assay relative to control; format: functional; settings: SK-OV-3, 48 h, read-out: Activity; in short: as §1
[16] = Cytotoxicity against human NCI-ADR-RES cells assessed as cell growth at 10^-5 M after 48 hrs by SRB assay relative to control; format: functional; settings: read-out: Activity; in short: as §3
[17] = Cytotoxicity against human Hs 578T cells assessed as cell growth at 10^-5 M after 48 hrs by SRB assay relative to control; format: functional; settings: read-out: Activity; in short: as §3
[18] = Cytotoxicity against human NCI-H522 cells assessed as cell growth at 10^-5 M after 48 hrs by SRB assay relative to control; format: functional; settings: NCI-H522, 48 h, read-out: Activity; in short: as §3
[19] = Cytotoxicity against human IGROV1 cells assessed as cell growth at 10^-5 M after 48 hrs by SRB assay relative to control; format: functional; settings: IGROV-1, 48 h, read-out: Activity; in short: as §3
[20] = Cytotoxicity against human SW620 cells assessed as cell growth at 10^-5 M after 48 hrs by SRB assay relative to control; format: functional; settings: SW-620, 48 h, read-out: Activity; in short: as §1
[21] = Cytotoxicity against human UO31 cells assessed as cell growth at 10^-5 M after 48 hrs by SRB assay relative to control; format: functional; settings: UO-31, 48 h, read-out: Activity; in short: as §1
[22] = Cytotoxicity against human A549 cells assessed as cell growth at 10^-5 M after 48 hrs by SRB assay relative to control; format: functional; settings: A549, 48 h, read-out: Activity; in short: as §3
[23] = system: Human immunodeficiency virus 1; assay: Antiviral activity against HIV1 3B infected in human MT4 cells assessed as protection against virus-induced cytopathic effect after 5 days MTT assay; format: functional, cell-based; settings: Human immunodeficiency virus 1, 3B, MT4, 120 h
In short: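 HIV-1 strain IIIB and HIV-2 strain ROD in MT-4 cells, MTT-based. Test compounds in serial five-fold dilutions, in triplicate wells run alongside mock-infected cells, with untreated infected and mock controls. MT-4 cells resuspended at 6 × 10^5 cells/mL. Absorbance read at 540 and 690 nm, median OD of three wells. EC50 is the 50% effective concentration.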

[24] = Cytotoxicity against human SNB19 cells assessed as cell growth at 10^-5 M after 48 hrs by SRB assay relative to control; format: functional; settings: SNB-19, 48 h, read-out: Activity; in short: as §1
[25] = Cytotoxicity against human SF268 cells assessed as cell growth at 10^-5 M after 48 hrs by SRB assay relative to control; format: functional; settings: SF-268, 48 h, read-out: Activity; in short: as §3
[26] = Cytotoxicity against human 786-0 cells assessed as cell growth at 10^-5 M after 48 hrs by SRB assay relative to control; format: functional; settings: 786-0, 48 h, read-out: Activity; in short: as §3
[27] = Cytotoxicity against human M14 cells assessed as cell growth at 10^-5 M after 48 hrs by SRB assay relative to control; format: functional; settings: M14, 48 h, read-out: Activity; in short: as §3
[28] = Selectivity index, ratio of CC50 for human MT4 cells to EC50 for HIV1 3B; format: toxicity, cell-based; settings: read-out: Ratio CC50/EC50; in short: as §2
[29] = Cytotoxicity against human HT-29 cells assessed as cell growth at 10^-5 M after 48 hrs by SRB assay relative to control; format: functional; settings: HT-29, 48 h, read-out: Activity; in short: as §3
[30] = Cytotoxicity against human MDA-MB-468 cells assessed as cell growth at 10^-5 M after 48 hrs by SRB assay relative to control; format: functional; settings: MDA-MB-468, 48 h, read-out: Activity; in short: as §3
[31] = Cytotoxicity against human HCT116 cells assessed as cell growth at 10^-5 M after 48 hrs by SRB assay relative to control; format: functional; settings: HCT-116, 48 h, read-out: Activity; in short: as §3

Compound: CC(=O)Nc1ccc(OCc2nnc(SCC(=O)Nc3ccc(Br)cc3)n2Cc2ccccc2)cc1
- growth at 10 µM [1]: 103%
- selectivity ratio [2]: ≤ 1
- growth at 10 µM [3]: 90.3%
- growth at 10 µM [4]: 66%
- growth at 10 µM [5]: 84.8%
- growth at 10 µM [6]: 54.2%
- growth at 10 µM [7]: 69.8%
- growth at 10 µM [8]: 80.3%
- IC50 at 48 h [9]: > 100 µg/mL
- growth at 10 µM [10]: 33.4%
- growth at 10 µM [11]: 98.4%
- growth at 10 µM [12]: 105%
- growth at 10 µM [13]: 58.6%
- growth at 10 µM [14]: 80.2%
- growth at 10 µM [15]: 110%
- growth at 10 µM [16]: 68.2%
- growth at 10 µM [17]: 97.9%
- growth at 10 µM [18]: 71.2%
- growth at 10 µM [19]: 83.2%
- growth at 10 µM [20]: 59%
- growth at 10 µM [21]: 52.8%
- growth at 10 µM [22]: 78.5%
- EC50 [23]: > 3.99 µg/mL
- growth at 10 µM [24]: 92.3%
- growth at 10 µM [25]: 70.9%
- growth at 10 µM [26]: 91.1%
- growth at 10 µM [27]: 43.5%
- selectivity ratio [28]: ≤ 1
- growth at 10 µM [29]: 93.9%
- growth at 10 µM [30]: 77.8%
- growth at 10 µM [31]: 53.2%

Compound: Cc1ccc(C(C)C)c(OCc2nnc(SCC(=O)Nc3ccc(Cl)cc3)n2Cc2ccccc2)c1
- growth at 10 µM [1]: 93.6%
- selectivity ratio [2]: < 1
- growth at 10 µM [3]: 81.2%
- growth at 10 µM [4]: 103%
- growth at 10 µM [5]: 67.3%
- growth at 10 µM [6]: 71.9%
- growth at 10 µM [7]: 90.5%
- growth at 10 µM [8]: 88%
- IC50 at 48 h [9]: > 100 µg/mL
- growth at 10 µM [10]: 64.4%
- growth at 10 µM [11]: 105%
- growth at 10 µM [12]: 78.2%
- growth at 10 µM [13]: 41.6%
- growth at 10 µM [14]: 88.1%
- growth at 10 µM [15]: 109%
- growth at 10 µM [16]: 69.1%
- growth at 10 µM [17]: 75.5%
- growth at 10 µM [18]: 90.4%
- growth at 10 µM [19]: 69.4%
- growth at 10 µM [20]: 65.9%
- growth at 10 µM [21]: 53.6%
- growth at 10 µM [22]: 27.9%
- EC50 [23]: > 65.9 µg/mL
- growth at 10 µM [24]: 80.3%
- growth at 10 µM [25]: 88.6%
- growth at 10 µM [26]: 38.9%
- growth at 10 µM [27]: 99%
- selectivity ratio [28]: < 1
- growth at 10 µM [29]: 70%
- growth at 10 µM [30]: 72.3%
- growth at 10 µM [31]: 52.9%

Compound: Cc1ccc(C(C)C)c(OCc2nnc(SCC(=O)Nc3ccc(S(N)(=O)=O)cc3)n2Cc2ccccc2)c1
- growth at 10 µM [1]: 93.8%
- selectivity ratio [2]: < 1
- growth at 10 µM [3]: 79.1%
- growth at 10 µM [4]: 76.2%
- growth at 10 µM [5]: 41.1%
- growth at 10 µM [6]: 31.1%
- growth at 10 µM [7]: 50.3%
- growth at 10 µM [8]: 66.6%
- IC50 at 48 h [9]: > 100 µg/mL
- growth at 10 µM [10]: 68.2%
- growth at 10 µM [11]: 89%
- growth at 10 µM [12]: 90.2%
- growth at 10 µM [13]: 76%
- growth at 10 µM [14]: 70.7%
- growth at 10 µM [15]: 109%
- growth at 10 µM [16]: 77.1%
- growth at 10 µM [17]: 86.2%
- growth at 10 µM [18]: 75.3%
- growth at 10 µM [19]: 90.1%
- growth at 10 µM [20]: 91.7%
- growth at 10 µM [21]: 42.7%
- growth at 10 µM [22]: 50.6%
- EC50 [23]: > 13 µg/mL
- growth at 10 µM [24]: 88.4%
- growth at 10 µM [25]: 74%
- growth at 10 µM [26]: 92.3%
- growth at 10 µM [27]: 87.3%
- selectivity ratio [28]: < 1
- growth at 10 µM [29]: 72.4%
- growth at 10 µM [30]: 70.5%
- growth at 10 µM [31]: 66.1%
